The results in this text go back to ChEMBL document CHEMBL1124412, “Long acting dihydropyridine calcium antagonists. 2. 2-[2-Aminoheterocycloethoxy]methyl derivatives” (J Med Chem, 1989).

The species entered for one assay is Cavia porcellus. Description: In vitro assessment of negative inotropy in the isolated Langendorff perfused guinea pig heart. Format: functional.
The species named for another assay is Rattus norvegicus. Nature of the assay: Concentration required to inhibit calcium-induced constriction of potassium-depolarized rat aorta by 50%. Type of assay: functional.
The next assay concerns Canis familiaris. Nature of the assay: Percent decrease in coronary vascular resistance in dogs at 150 u/kg intravenous dose. Format: functional, Canis lupus familiaris. An outline of the steps:
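Anaesthetized beagle dogs were implanted with catheters for blood pressure, left ventricular pressure and intravenous dosing, and given 150 µg/kg i.v. Coronary blood flow was measured by hydrogen clearance with platinum electrodes in the coronary sinus and femoral artery, and cardiac output by thermodilution. Coronary vascular resistance was derived from these measurements, and the duration-of-action half-life was followed in hours.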

As usually defined, the IC50 is the point on the concentration scale where inhibition reaches its midpoint.

The compound `CCO/C(O)=C1\C(COCCNC2=NC(=O)C(C)(C)N2)=NC(C)=C(C(=O)OC)C1c1cccc(Cl)c1Cl` (stereo unspecified) had a pIC25 in the assay listed under Cavia porcellus of 6.2. In the assay listed under Rattus norvegicus, the IC50 was 20 nM.

The compound `CCO/C(O)=C1\C(COCCNc2n[nH]c(N)n2)=NC(C)=C(C(=O)OC)C1c1cccc(C(F)(F)F)c1Cl` (stereo unspecified) registered a pIC25 in the assay filed under Cavia porcellus of 6.3. Besides, the IC50 in the assay listed under Rattus norvegicus was 3.98 nM.

In the case of `CCO/C(O)=C1\C(COCCNc2n[nH]c(N)n2)=NC(C)=C(C(=O)OC)C1c1cccc(Cl)c1Cl` (stereo unspecified), in the assay with Canis familiaris, the “Decrease in CVR” value was 70%. The compound further had a pIC25 in the assay listed under Cavia porcellus of 6.3. In the assay listed under Rattus norvegicus, the IC50 was 6.31 nM.

For `CCO/C(O)=C1\C(COCCNc2n[s+]([O-])nc2OC)=NC(C)=C(C(=O)OC)C1c1cccc(Cl)c1Cl` (stereo unspecified), the pIC25 in the assay listed under Cavia porcellus is 7.1. Also, in the assay listed under Rattus norvegicus, the IC50 was 10 nM.

As for `CCO/C(O)=C1\C(COCCNc2nc(O)cc(-c3ccccc3)n2)=NC(C)=C(C(=O)OC)C1c1cccc(Cl)c1Cl` (stereo unspecified), in the assay listed under Cavia porcellus, the pIC25 is given as 6.9. In addition, the IC50 in the assay filed under Rattus norvegicus is 7.94 nM.

Regarding `CCO/C(O)=C1\C(COCCNc2ccnc(O)n2)=NC(C)=C(C(=O)OC)C1c1cccc(Cl)c1Cl` (stereo unspecified), the “Decrease in CVR” value in the assay with Canis familiaris was 62%. Moreover, the pIC25 in the assay listed under Cavia porcellus worked out at 6.7. In the assay listed under Rattus norvegicus, the IC50 was 1.58 nM.

Compound `CCO/C(O)=C1\C(C)=NC(COCCNc2n[nH]c(N)n2)=C(C(=O)OC)C1c1cccc(Cl)c1Cl` (stereo unspecified) gave a pIC25 in the assay filed under Cavia porcellus of 5.5. Besides, the IC50 in the assay listed under Rattus norvegicus was 100 nM.

Regarding `CCO/C(O)=C1\C(COCCNc2n[nH]c(N)n2)=NC(C)=C(C(=O)OC)C1c1ccccc1Cl` (stereo unspecified), the pIC25 in the assay filed under Cavia porcellus turned out to be 6.2. Further, the IC50 in the assay listed under Rattus norvegicus was 20 nM.

Take `CCO/C(O)=C1\C(COCCNc2cc(O)ncn2)=NC(C)=C(C(=O)OC)C1c1cccc(Cl)c1Cl` (stereo unspecified): in the assay listed under Cavia porcellus, the pIC25 is listed as 7.2. Also, the concentration for half-maximal inhibition (IC50) in the assay listed under Rattus norvegicus was 1.26 nM.

In the case of `CCO/C(O)=C1\C(COCCNc2nccc(O)n2)=NC(C)=C(C(=O)OC)C1c1cccc(Cl)c1Cl` (stereo unspecified), the “Decrease in CVR” value in the assay on Canis familiaris was 70%. For the same compound, the pIC25 in the assay listed under Cavia porcellus is on record as 6.7. In addition, the IC50 in the assay filed under Rattus norvegicus is 2.51 nM.

As to `CCO/C(O)=C1\C(COCCNc2n[nH]c(N)n2)=NC(C)=C(C(=O)OC)C1c1cccc(Cl)c1` (stereo unspecified), the IC50 in the assay filed under Rattus norvegicus was 126 nM.

As to `CCO/C(O)=C1\C(COCCNc2n[nH]c(O)n2)=NC(C)=C(C(=O)OC)C1c1cccc(Cl)c1Cl` (stereo unspecified), the pIC25 in the assay listed under Cavia porcellus is on record as 6.4. In addition, the IC50 in the assay filed under Rattus norvegicus is 10 nM.

`CCO/C(O)=C1\C(COCCNc2nc(O)cs2)=NC(C)=C(C(=O)OC)C1c1cccc(Cl)c1Cl` (stereo unspecified) yielded a pIC25 in the assay listed under Cavia porcellus of 6.1. Further, the IC50 in the assay filed under Rattus norvegicus was 20 nM.

In the case of `CCO/C(O)=C1\C(COCCNc2noc(N)n2)=NC(C)=C(C(=O)OC)C1c1cccc(Cl)c1Cl` (stereo unspecified), the “Decrease in CVR” value in the assay on Canis familiaris is 76%. In the assay filed under Cavia porcellus, this compound displayed a pIC25 of 7.3. In the assay filed under Rattus norvegicus, the IC50 is 3.16 nM.

In the assay filed under Cavia porcellus, `CCO/C(O)=C1\C(COCC/N=C(/N)S)=NC(C)=C(C(=O)OC)C1c1cccc(Cl)c1Cl` (stereo unspecified) registered a pIC25 of 7.2. Moreover, the IC50 in the assay listed under Rattus norvegicus is 1 nM.

`CCO/C(O)=C1\C(COCCNc2n[nH]c(N)n2)=NC(C)=C(C(=O)OC)C1c1cccnc1Cl` (stereo unspecified) had a pIC25 in the assay listed under Cavia porcellus of 6. Also, the IC50 in the assay filed under Rattus norvegicus was 316 nM.

On to `COC(=O)C1=C(C)NC(C)=C(C(=O)OC)C1c1ccccc1[N+](=O)[O-]` [NIFEDIPINE], for which the “Decrease in CVR” value in the assay on Canis familiaris came out at 77%. In the assay listed under Cavia porcellus, the pIC25 amounted to 7.5.

Turning to `CCO/C(O)=C1\C(COCCNc2n[s+]([O-])nc2N)=NC(C)=C(C(=O)OC)C1c1cccc(Cl)c1Cl` (stereo unspecified), in the assay filed under Cavia porcellus, the pIC25 is listed as 7. The IC50 in the assay listed under Rattus norvegicus was 15.8 nM.

`CCO/C(O)=C1\C(COCCNc2cc(Cl)ncn2)=NC(C)=C(C(=O)OC)C1c1cccc(Cl)c1Cl` (stereo unspecified) registered a pIC25 in the assay listed under Cavia porcellus of 7.7. In addition, in the assay filed under Rattus norvegicus, the IC50 was 12.6 nM.

Take `CCO/C(O)=C1\C(COCCNc2nccnc2Cl)=NC(C)=C(C(=O)OC)C1c1cccc(Cl)c1Cl` (stereo unspecified): in the assay listed under Cavia porcellus, the pIC25 is reported as 7.4. Further, the IC50 in the assay listed under Rattus norvegicus is 2.51 nM.

For `CCO/C(O)=C1\C(COCCNc2cc(NC)ncn2)=NC(C)=C(C(=O)OC)C1c1cccc(Cl)c1Cl` (stereo unspecified), in the assay filed under Cavia porcellus, the pIC25 was determined as 7.2. For the same compound, the IC50 in the assay listed under Rattus norvegicus was 3.16 nM.

The compound `CCOC(=O)NC(=S)NCCOCC1=C(C(=O)OCC)C(c2cccc(Cl)c2Cl)/C(=C(\O)OC)C(C)=N1` (stereo unspecified) yielded a pIC25 in the assay listed under Cavia porcellus of 6.2. In the assay listed under Rattus norvegicus, the IC50 was 31.6 nM.

Compound `CCO/C(O)=C1\C(COCCNc2nccnc2NC)=NC(C)=C(C(=O)OC)C1c1cccc(Cl)c1Cl` (stereo unspecified) returned a pIC25 in the assay filed under Cavia porcellus of 7. In the assay listed under Rattus norvegicus, the IC50 was 5.01 nM.

Regarding `CCO/C(O)=C1\C(COCCNc2nc(N)n(C)n2)=NC(C)=C(C(=O)OC)C1c1cccc(Cl)c1Cl` (stereo unspecified), the pIC25 in the assay listed under Cavia porcellus was found to be 6.8. Also, the IC50 in the assay filed under Rattus norvegicus is 3.98 nM.
